In ChEMBL document CHEMBL1135374, “New series of aryloxypropanolamines with both human beta(3)-adrenoceptor agonistic activity and free radical scavenging properties” (2002):

Tests used:
[1] = target: Beta-3 adrenergic receptor (Homo sapiens) (UniProt P13945); test: Beta adrenergic activity was determined by measuring cAMP production on human Beta3 adrenergic transfected COS-7 cells; format: functional, cell-based
Procedure, shortened: (§1)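 COS-7 cells in DMEM/10% FBS at 37 °C, 5% CO2, lipofected with human β3-receptor plasmid at 70-80% confluence, then grown 24 h. Cells preincubated 30 min at 37 °C in serum-free DMEM/25 mM HEPES pH 7.5, then exposed 20 min to 10 μM compound with 0.24 mM IBMX, with or without 0.1 μM propranolol. cAMP in TCA extract measured by RIA, expressed as pmol/min/well.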

[2] = target: Beta-3 adrenergic receptor (Homo sapiens) (UniProt P13945); test: Beta adrenergic activity as cAMP production in human Beta3 adrenergic receptor expressing COS-7 cells with propranolol; format: functional, cell-based; procedure, shortened: as §1
[3] = system: COS-7; test: CyclicAMP production in untransfected COS-7 cell control; format: functional
Procedure, shortened: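 Non-transfected COS-7 cells grown in DMEM/10% FBS at 37 °C, 5% CO2. Preincubated 30 min at 37 °C in serum-free DMEM/25 mM HEPES pH 7.5, then given 10 μM compound plus 0.24 mM IBMX and 0.1 μM propranolol for 20 min. cAMP in cold 5% TCA extract quantified by RIA, pmol/min/well.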

[4] = species: Bos taurus; test: Oxidation was assessed indirectly by measuring bovine serum albumin thiol protection by using Ellman''s test at 500 uM; format: functional
Procedure, shortened: (§2)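 Hydroxyl radicals from Fenton reaction (Fe2+/H2O2) oxidize BSA. Remaining thiols measured by Ellman's test. Compound present at the stated concentration. Reported as % protection relative to Trolox. Mean ± SEM of three experiments, ANOVA (p < 0.05).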

[5] = species: Bos taurus; test: Oxidation was assessed indirectly by measuring bovine serum albumin (BSA) thiol protection from the formation of thiobarbituric acid reactive substances (TBARs) by TBARs test at 100 uM; format: functional
[6] = species: Bos taurus; test: Oxidation was assessed indirectly by measuring bovine serum albumin (BSA) thiol protection from the formation of thiobarbituric acid reactive substances (TBARs) by TBARs test at 10 uM; format: functional
[7] = species: Bos taurus; test: Oxidation was assessed indirectly by measuring bovine serum albumin (BSA) thiol protection from the formation of thiobarbituric acid reactive substances (TBARs) by TBARs test at 500 uM; format: functional
Procedure, shortened: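 Plasma lipid peroxidation induced by Fenton-generated hydroxyl radicals (Fe2+/H2O2), with compound at the stated concentration. Thiobarbituric acid reactive substances quantified. Expressed as % protection relative to Trolox. Mean ± SEM, three experiments, ANOVA (p < 0.05).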

[8] = species: Bos taurus; test: Oxidation was assessed indirectly by measuring bovine serum albumin thiol protection by using Ellman''s test at 1 mM; format: functional; procedure, shortened: as §2
[9] = species: Bos taurus; test: Oxidation was assessed indirectly by measuring bovine serum albumin(BSA) thiol protection from the formation of thiobarbituric acid reactive substances (TBARs) by TBARs test at 100 uM; format: functional
[10] = species: Bos taurus; test: Oxidation was assessed indirectly by measuring bovine serum albumin(BSA) thiol protection from the formation of thiobarbituric acid reactive substances (TBARs) by TBARs test at 500 uM; format: functional
[11] = species: Bos taurus; test: Oxidation was assessed indirectly by measuring bovine serum albumin (BSA) thiol protection by using Ellman''s test at 1 mM; format: functional; procedure, shortened: as §2
[12] = species: Bos taurus; test: Oxidation was assessed indirectly by measuring bovine serum albumin (BSA) thiol protection by using Ellman''s test at 500 uM; format: functional; procedure, shortened: as §2
[13] = species: Bos taurus; test: Oxidation was assessed indirectly by measuring bovine serum albumin(BSA) thiol protection from the formation of thiobarbituric acid reactive substances (TBARs) by TBARs test at 10 uM; format: functional

Sequence of Beta-3 adrenergic receptor (Homo sapiens) (P13945 whole entry, looked up): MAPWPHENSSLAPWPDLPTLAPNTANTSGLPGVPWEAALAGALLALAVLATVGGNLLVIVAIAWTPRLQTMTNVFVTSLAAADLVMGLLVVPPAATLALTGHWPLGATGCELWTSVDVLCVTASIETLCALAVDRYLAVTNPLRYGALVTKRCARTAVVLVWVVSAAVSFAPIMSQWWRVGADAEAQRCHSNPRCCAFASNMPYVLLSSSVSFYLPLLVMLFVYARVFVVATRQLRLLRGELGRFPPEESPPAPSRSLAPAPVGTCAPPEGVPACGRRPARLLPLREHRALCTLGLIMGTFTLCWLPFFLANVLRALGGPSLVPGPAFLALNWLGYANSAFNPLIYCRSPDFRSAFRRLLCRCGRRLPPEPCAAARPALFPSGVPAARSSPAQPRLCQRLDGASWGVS

| cAMP production (pM min-1 well-1) [1] | cAMP production (pM min-1 well-1) [2] | SMILES | cAMP production [3] [pmol/min/well] | Protection [4] [%] | Protection [5] [%] | Protection [6] [%] | Protection [7] [%] | Protection [8] [%] | further results |
| --- | --- | --- | --- | --- | --- | --- | --- | --- | --- |
| 142 | 41.6 | Cc1c(C)c2c(c(C)c1O)CCC(C)(COc1ccc(NCC(O)COc3cccc4cnccc34)cc1)O2 (stereo not given) | 28.7 | 54.8 | 49.3 | 39.4 | 94.4 | 115.2 |  |
|  |  | COc1ccccc1OCCNCC(O)COc1cccc2[nH]c3ccccc3c12 (stereo not given) [CARVEDILOL] |  | 20 |  | 1 |  | -88.6 | Protection [9]: -0.6%; Protection [10]: 6.2% |
|  | 22.3 | Cc1c(C)c2c(c(C)c1O)CCC(C)(COc1ccc(NCC(O)COc3cccc4[nH]c5ccccc5c34)cc1)O2 (stereo not given) | 31.5 |  |  |  |  |  |  |
|  |  | Cc1c(C)c2c(c(C)c1O)CCC(C)(COc1ccc(NCC(O)COc3cccc4[nH]c5ncccc5c34)cc1)O2 (stereo not given) |  |  | 53.6 | 44.3 | 75.5 |  |  |
|  | 23.9 | CC(C)(C)c1cc(CCCOc2ccc(NCC(O)COc3ccc4ccncc4c3)cc2)cc(C(C)(C)C)c1O (stereo not given) | 26.9 |  |  |  |  |  |  |
|  |  | CC(C)(C)c1cc(CCCOc2ccc(NCC(O)COc3cccc4ncccc34)cc2)cc(C(C)(C)C)c1O (stereo not given) | 21.6 |  | 33.3 | 30.3 | 50.4 |  | Protection [11]: 120.3%; Protection [12]: 47.3% |
|  | 33.2 | Cc1c(C)c2c(c(C)c1O)CCC(C)(COc1ccc(NCC(O)COc3ccc4ccncc4c3)cc1)O2 (stereo not given) | 33 |  |  |  |  |  |  |
| 130 | 76.3 | CC(C)(C)c1cc(CCCOc2ccc(NCC(O)COc3cccc4cnccc34)cc2)cc(C(C)(C)C)c1O (stereo not given) | 24.9 |  | 32.8 | 43.6 | 49.3 |  |  |
| 103 | 28.6 | Cc1c(C)c2c(c(C)c1O)CCC(C)(COc1ccc(NCC(O)COc3cccc4ncccc34)cc1)O2 (stereo not given) | 26.8 | 49.2 |  |  |  | 82.9 | Protection [9]: 64.6%; Protection [13]: 37.8%; Protection [10]: 78.2% |
|  |  | Cc1c(C)c2c(c(C)c1O)CCC(C)(C(=O)O)O2 (stereo not given) [TROLOX] |  | 31.4 |  | -21.4 |  | 75.2 | Protection [9]: 7.6%; Protection [10]: 64.8% |
| 97.4 | 21.4 | CC(C)(C)c1cc(CCCOc2ccc(NCC(O)COc3ccc4cccnc4c3)cc2)cc(C(C)(C)C)c1O (stereo not given) | 23.3 |  |  |  |  |  |  |
